Each structure is given as a SMILES string.

Experiment [1] concerns the target T1, E-selectin (Homo sapiens) (UniProt P16581).
T1 sequence (whole entry): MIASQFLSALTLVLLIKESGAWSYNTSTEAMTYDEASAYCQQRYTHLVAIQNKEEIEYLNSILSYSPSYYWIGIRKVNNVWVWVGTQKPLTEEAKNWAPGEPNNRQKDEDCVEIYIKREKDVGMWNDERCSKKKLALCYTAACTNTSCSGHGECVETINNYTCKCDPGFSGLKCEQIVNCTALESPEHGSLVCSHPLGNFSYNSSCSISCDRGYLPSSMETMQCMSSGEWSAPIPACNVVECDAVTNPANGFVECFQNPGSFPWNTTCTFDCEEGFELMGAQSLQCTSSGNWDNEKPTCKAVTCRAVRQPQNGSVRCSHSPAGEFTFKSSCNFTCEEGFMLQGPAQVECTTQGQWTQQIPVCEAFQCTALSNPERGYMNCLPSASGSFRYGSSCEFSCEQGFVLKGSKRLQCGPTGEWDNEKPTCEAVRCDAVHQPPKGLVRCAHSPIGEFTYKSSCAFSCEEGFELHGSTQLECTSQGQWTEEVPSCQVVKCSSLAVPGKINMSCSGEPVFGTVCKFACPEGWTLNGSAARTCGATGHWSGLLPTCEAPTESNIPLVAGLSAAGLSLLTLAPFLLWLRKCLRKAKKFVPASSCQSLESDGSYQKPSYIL
As to the kind of experiment: Inhibition of human E-selectin after 2 hrs at 100 uM. Put shortly:
(§1)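 Human E-, P- or L-selectin/Fc chimera (0.61 nM) captured on anti-Fc-coated wells, then incubated 2 h at 37 °C with peroxidase-streptavidin-complexed sLeX-tyrosine sulfate polyacrylamide ligand plus compound at 100 µM in HEPES buffer pH 7.4 with CaCl2, 1% DMSO. Bound ligand measured by TMB, OD 450 vs 620 nm; % inhibition reported.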

Experiment [2] addresses T2, P-selectin (Homo sapiens) (UniProt P16109).
T2 sequence (whole entry): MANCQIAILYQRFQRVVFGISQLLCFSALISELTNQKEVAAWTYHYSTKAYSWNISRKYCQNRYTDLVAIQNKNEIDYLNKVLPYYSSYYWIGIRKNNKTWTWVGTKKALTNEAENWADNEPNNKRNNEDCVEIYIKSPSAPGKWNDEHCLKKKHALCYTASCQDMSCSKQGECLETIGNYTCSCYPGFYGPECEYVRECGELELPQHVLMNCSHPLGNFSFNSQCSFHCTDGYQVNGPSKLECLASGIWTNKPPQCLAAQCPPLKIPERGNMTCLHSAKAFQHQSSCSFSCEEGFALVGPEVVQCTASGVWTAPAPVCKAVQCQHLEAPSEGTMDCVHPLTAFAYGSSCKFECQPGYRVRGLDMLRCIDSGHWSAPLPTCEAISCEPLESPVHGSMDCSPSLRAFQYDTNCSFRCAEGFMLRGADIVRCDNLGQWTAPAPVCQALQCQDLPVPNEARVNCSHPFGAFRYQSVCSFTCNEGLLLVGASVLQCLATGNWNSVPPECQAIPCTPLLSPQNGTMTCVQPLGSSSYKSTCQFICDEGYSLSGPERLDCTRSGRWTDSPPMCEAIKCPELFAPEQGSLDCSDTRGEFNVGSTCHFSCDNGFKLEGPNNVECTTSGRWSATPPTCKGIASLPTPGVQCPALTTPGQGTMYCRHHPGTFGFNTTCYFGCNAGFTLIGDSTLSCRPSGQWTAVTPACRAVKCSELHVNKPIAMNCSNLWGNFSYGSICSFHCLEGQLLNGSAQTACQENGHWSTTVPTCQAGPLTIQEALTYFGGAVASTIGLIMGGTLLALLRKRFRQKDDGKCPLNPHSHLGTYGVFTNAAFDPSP
Description: Inhibition of human P-selectin after 2 hrs at 100 uM. Put shortly:
as §1

The target in experiment [3] is T3, L-selectin (Homo sapiens) (UniProt P14151).
T3 sequence (whole entry): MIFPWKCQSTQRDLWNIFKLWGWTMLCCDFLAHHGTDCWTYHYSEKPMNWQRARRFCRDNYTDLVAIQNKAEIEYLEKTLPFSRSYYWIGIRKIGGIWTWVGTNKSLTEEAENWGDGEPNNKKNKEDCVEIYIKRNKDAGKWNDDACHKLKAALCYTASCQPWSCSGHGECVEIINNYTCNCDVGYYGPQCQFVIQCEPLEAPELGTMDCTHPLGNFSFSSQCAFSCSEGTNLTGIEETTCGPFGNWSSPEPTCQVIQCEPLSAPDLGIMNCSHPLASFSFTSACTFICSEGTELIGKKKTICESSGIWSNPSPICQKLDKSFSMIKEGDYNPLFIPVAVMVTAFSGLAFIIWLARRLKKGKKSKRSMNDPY
As to the kind of experiment: Inhibition of human L-selectin after 2 hrs at 100 uM. Put shortly: as §1

The test system of experiment [4] is HL-60. As to the kind of experiment: Inhibition of attachment of HL60 cells to E-selectin at 109 uM after 5 mins. It is filed as functional. The settings on record: Homo sapiens, HL-60, 5 min. The procedure, abridged:
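Dishes coated with E- or P-selectin/Fc chimera, blocked with BSA, mounted in a parallel flow chamber run recirculating; HL-60 cells at 2.4 million/mL final. Cells attached after 5 min continuous flow at calculated shear 1 dyn/cm², with 109 µM compound or DMSO vehicle, counted in five low power fields. Mean inhibition as % of vehicle control from mean cells/field of at least two independent experiments.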

Experiment [5] concerns HL-60. As to the kind of experiment: Inhibition of attachment of HL60 cells to P-selectin at 109 uM after 5 mins. Format: functional. Conditions: Homo sapiens, HL-60, 5 min. Put shortly:
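Dishes coated with E- or P-selectin/Fc chimera, blocked with BSA, mounted in a parallel flow chamber run recirculating; HL-60 cells at 2.4 million/mL final. Mean inhibition as % of vehicle control from mean cells/field of at least two independent experiments.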

In experiment [6] the target is T4, E-selectin (Homo sapiens, UniProt P16581).
T4 sequence (P16581 whole entry): T1 sequence (whole entry)
Description: Inhibition of human E-selectin after 2 hrs. Put shortly: (§2)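 Biotinylated sLeX-tyrosine sulfate polyacrylamide complexed with streptavidin-peroxidase added with compound at varying concentrations (HEPES pH 7.4, 1 mM CaCl2, 1% DMSO), 2 h 37 °C. TMB read-out, OD 450 vs 620 nm.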

Experiment [7] has as its target T5, P-selectin (Homo sapiens, UniProt P16109).
T5 sequence (P16109 whole entry): T2 sequence (whole entry)
Description: Inhibition of human P-selectin after 2 hrs. Put shortly:
as §2

Experiment [8] addresses T6, L-selectin (Homo sapiens, UniProt P14151).
T6 sequence (P14151 whole entry): T3 sequence (whole entry)
As to the kind of experiment: Inhibition of human L-selectin after 2 hrs. The procedure, abridged:
as §2

For `O=c1cc(-c2ccccc2)oc2cc(O)cc(O)c12`, the figures for the inhibition in experiment [1], in experiment [2] and in experiment [3] were 15%, -5.3% and 4.3%, respectively.

As to `Oc1cccc(O)c1O` [PYROGALLOL], the inhibition worked out at 8.3% in experiment [1], 1.7% in experiment [2] and 13.5% in experiment [3]. The inhibition at 109 µM in experiment [4] was 47%; in experiment [5], 24%.

On to `O=C(O)C1=C[C@@H](O)[C@@H](O)[C@H](O)C1`, for which the inhibition in experiment [1] is 25.6%; in experiment [2], -1%; in experiment [3], 12.2%.

Turning to `O=c1cc(-c2ccccc2)oc2cc(O)c(O)c(O)c12`, the values for the inhibition in experiment [1], in experiment [2] and in experiment [3] were 37.6%, 52% and 51.7%, respectively.

As for `O=C(O)Cc1ccc(-c2ccccc2NC(=O)CCCc2ccc(O)c(O)c2O)s1`, the IC50 in experiment [6] was over 500 µM; in experiment [7] it was 24.8 µM; in experiment [8] it was 41.7 µM. Besides, the inhibition at 109 µM in experiment [4] was found to be 26%; in experiment [5] it was 47%.

As for `O=c1c(O)cccc2cc(O)c(O)c(O)c12`, the inhibition in experiment [1] was 3.1%; in experiment [2] it was 77%; in experiment [3], 83.6%.

For the compound `O=C(Nc1ccccc1-c1ccc(C(=O)O)s1)c1cccc(-c2ccc(O)c(O)c2O)c1`, the concentration for half-maximal inhibition (IC50) in experiment [6] was 61.4 µM; in experiment [7] it was 1.2 µM; in experiment [8] it was 1.6 µM. For the same compound, the inhibition at 109 µM is 53% in experiment [4] and 98% in experiment [5].

Take `O=C(O)Cc1cccc(-c2ccccc2OC(=O)c2cc(O)c(O)c(O)c2)c1`: the results for the IC50 in experiment [6], in experiment [7] and in experiment [8] were over 500 µM, 0.87 µM and 1.5 µM, respectively. The inhibition at 109 µM was 16% in experiment [4] and 35% in experiment [5].

Regarding `O=C(O)c1ccc(O)c(O)c1`, the inhibition was 19.5% in experiment [1] and 1.3% in experiment [3].

As to `O=C(O)Cc1ccc(-c2ccccc2NC(=O)Cc2cc(O)c(O)c(O)c2)s1`, the concentration for half-maximal inhibition (IC50) in experiment [6] was 3.3 µM; in experiment [7], 2.4 µM; in experiment [8] it was 3.1 µM. The inhibition at 109 µM in experiment [4] is 35%; in experiment [5], 11%.

Regarding `O=C(O)Cc1cccc(-c2ccccc2NC(=O)CCc2cc(O)c(O)c(O)c2)c1`, the values for the IC50 in experiment [6], in experiment [7] and in experiment [8] were 85.4 µM, 43.2 µM and 64.9 µM, respectively. The results for the inhibition at 109 µM in experiment [4] and in experiment [5] were 20% and 22%, respectively.

`O=C(O)c1cccc(O)c1O`: the inhibition in experiment [1] is 6%; in experiment [2], -3%; in experiment [3], 1.1%.

The term inhibition denotes the drop in the measured response relative to a control, in per cent. As a reminder, the IC50 is the concentration at which inhibition is half-maximal. A low value points to inhibition by little substance.
